Experiments:
[1] = biological target: Telomerase reverse transcriptase (Homo sapiens, UniProt O14746); assay: Inhibition of telomerase in human MGC803 cell extracts after 24 hrs by TRAP-PCR-ELISA; design: species or system MGC-803
Procedure, shortened: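 MGC-803 cells were grown in DMEM with 10% FBS, streptomycin and penicillin at 37 °C, 5% CO2, and 5 × 10^4 cells were seeded and allowed to adhere. Cells were exposed to staurosporine and test agents (60 to 0.0821 […] series) for 24 h, then scraped, washed, lysed in RIPA buffer on ice for 30 min, and spun at 12,000 g for 20 min at 4 °C. Extract (2 µL) was run in a TRAP-PCR-ELISA with anti-DIG peroxidase detection and read at 490 nm. Values are mean ± SD.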

[2] = Anticancer activity against human SGC7901 cells assessed as cell survival after 48 hrs by MTT assay; assay type: functional, cell-based; conditions: SGC-7901, 48 h
Procedure, shortened: (§1)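 MTT colorimetric assay. MTT was added (4 h, 37 °C), followed by DMSO, and absorbance was read at 570 nm. IC50 is the concentration giving 50% cell survival. Values are the mean ± SD of three independent experiments in triplicate.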

MGC-803 [3] = assay: Anticancer activity against human MGC803 cells assessed as cell survival after 48 hrs by MTT assay; assay type: functional, cell-based; conditions: MGC-803, 48 h; procedure, shortened: as §1
[4] = Octanol-water partition coefficient, log P of the compound by shake-flask method; assay type: physicochemical
Procedure, shortened: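 Shake-flask method: the solute was dissolved in octanol and water and its concentration in each phase was measured by HPLC. Log P is the logarithm of the octanol/aqueous concentration ratio.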

[5] = Anticancer activity against human SMMC7721 cells assessed as cell survival after 48 hrs by MTT assay; assay type: functional, cell-based; conditions: SMMC-7721, 48 h; procedure, shortened: as §1
HepG2 [6] = assay: Anticancer activity against human HepG2 cells assessed as cell survival after 48 hrs by MTT assay; assay type: functional, cell-based; conditions: HepG2, 48 h; procedure, shortened: as §1
MGC-803 [7] = assay: Ratio of celastrol IC50 to compound IC50 for human MGC803 cells assessed as cell survival after 48 hrs by MTT assay; assay type: functional
SMMC-7721 [8] = assay: Induction of apoptosis in human SMMC7721 cells assessed as normal cells at 0.5 uM after 48 hrs by annexin V/PI staining based flow cytometry (reference value: 98%); assay type: functional
SMMC-7721 [9] = assay: Induction of apoptosis in human SMMC7721 cells assessed as necrotic cells at 0.5 uM after 48 hrs by annexin V/PI staining based flow cytometry (reference value: 0%); assay type: functional
SMMC-7721 [10] = assay: Induction of apoptosis in human SMMC7721 cells assessed as non-viable cells at 0.5 uM after 48 hrs by annexin V/PI staining based flow cytometry (reference value: 1.56%); assay type: functional
SMMC-7721 [11] = assay: Induction of apoptosis in human SMMC7721 cells assessed […] cells at 0.5 uM after 48 hrs by annexin V/PI staining based flow cytometry (reference value: 0.434%); assay type: functional; conditions: SMMC-7721, 48 h, read-out: Activity
HepG2 [12] = assay: Ratio of celastrol IC50 to compound IC50 for human HepG2 cells assessed as cell survival after 48 hrs by MTT assay; assay type: functional

Telomerase reverse transcriptase, sequence (O14746 whole entry): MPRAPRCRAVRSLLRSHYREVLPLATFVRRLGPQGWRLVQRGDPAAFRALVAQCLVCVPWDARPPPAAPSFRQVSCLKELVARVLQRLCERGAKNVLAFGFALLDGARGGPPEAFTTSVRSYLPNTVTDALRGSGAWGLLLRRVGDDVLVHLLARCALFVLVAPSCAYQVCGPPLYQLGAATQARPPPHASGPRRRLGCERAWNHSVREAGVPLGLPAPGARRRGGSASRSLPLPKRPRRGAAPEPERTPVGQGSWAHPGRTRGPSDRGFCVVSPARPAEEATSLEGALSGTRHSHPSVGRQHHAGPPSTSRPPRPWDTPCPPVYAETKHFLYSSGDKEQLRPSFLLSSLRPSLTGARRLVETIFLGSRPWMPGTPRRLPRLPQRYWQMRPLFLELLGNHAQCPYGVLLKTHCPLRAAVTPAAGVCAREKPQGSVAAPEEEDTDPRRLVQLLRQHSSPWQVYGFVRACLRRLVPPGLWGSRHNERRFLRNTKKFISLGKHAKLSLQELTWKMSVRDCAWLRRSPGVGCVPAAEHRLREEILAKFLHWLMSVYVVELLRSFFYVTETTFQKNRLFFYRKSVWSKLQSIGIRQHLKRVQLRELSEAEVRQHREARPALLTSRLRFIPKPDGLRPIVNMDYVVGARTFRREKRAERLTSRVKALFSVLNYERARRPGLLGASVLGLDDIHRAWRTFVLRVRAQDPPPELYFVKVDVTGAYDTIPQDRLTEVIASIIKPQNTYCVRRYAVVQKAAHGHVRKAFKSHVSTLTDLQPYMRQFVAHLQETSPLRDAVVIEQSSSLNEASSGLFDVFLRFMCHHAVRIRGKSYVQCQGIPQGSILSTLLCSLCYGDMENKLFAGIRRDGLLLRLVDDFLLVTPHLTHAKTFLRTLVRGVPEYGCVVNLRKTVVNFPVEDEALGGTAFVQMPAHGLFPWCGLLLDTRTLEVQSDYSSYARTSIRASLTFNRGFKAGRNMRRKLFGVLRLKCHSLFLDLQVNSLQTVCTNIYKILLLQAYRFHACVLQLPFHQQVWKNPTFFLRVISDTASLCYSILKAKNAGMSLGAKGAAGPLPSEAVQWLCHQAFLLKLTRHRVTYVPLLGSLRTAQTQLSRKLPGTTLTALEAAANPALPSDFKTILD

Row | Structure (SMILES) | IC50 [1] [µM] | IC50 [2] [µM] | IC50 (MGC-803 [3]) [µM] | logP [4] | IC50 [5] [µM] | IC50 (HepG2 [6]) [µM] | Ratio IC50 (MGC-803 [7]) | Activity (SMMC-7721 [8]) [%] | Activity (SMMC-7721 [9]) [%] | Activity (SMMC-7721 [10]) [%] | viability at 0.5 µM (SMMC-7721 [11]) [%] | Ratio IC50 (HepG2 [12])
1 | C/C(=C\C(=O)Nc1ccccc1C(=O)O)c1ccc2ccccc2c1 | 0.41 | – | – | – | – | – | – | – | – | – | – | –
2 | CCOC(=O)[C@]1(C)CC[C@]2(C)CC[C@]3(C)C4=CC=C5C(=CC(=O)C(O)=C5C)[C@]4(C)CC[C@@]3(C)[C@@H]2C1 | 18.6 | 11.5 | 12 | 4.98 | 9.28 | 15.2 | – | – | – | – | – | –
3 | CNC(=O)[C@]1(C)CC[C@]2(C)CC[C@]3(C)C4=CC=C5C(=CC(=O)C(O)=C5C)[C@]4(C)CC[C@@]3(C)[C@@H]2C1 | 15.1 | 9.38 | 24.1 | 3.96 | 7.62 | 10.6 | – | – | – | – | – | –
4 | CC1=C(O)C(=O)C=C2C1=CC=C1[C@@]2(C)CC[C@@]2(C)[C@@H]3C[C@](C)(C(=O)N(C)C)CC[C@]3(C)CC[C@]12C | 21 | 10.5 | 6.3 | 4.2 | 20 | 11.2 | – | – | – | – | – | –
5 | CC1=C(O)C(=O)C=C2C1=CC=C1[C@@]2(C)CC[C@@]2(C)[C@@H]3C[C@](C)(C(=O)NCCO)CC[C@]3(C)CC[C@]12C | 0.11 | 0.16 | 0.39 | 3.44 | 0.3 | 0.61 | 4 | 37.6 | 1.24 | 48 | 13.2 | 6.6
6 | CC1=C(O)C(=O)C=C2C1=CC=C1[C@@]2(C)CC[C@@]2(C)[C@@H]3C[C@](C)(C(=O)NCC(C)O)CC[C@]3(C)CC[C@]12C (stereo partly specified) | 0.34 | 0.1 | 1.22 | 3.49 | 0.61 | 0.28 | 1.3 | – | – | – | – | 14.3
7 | CCCCNC(=O)[C@]1(C)CC[C@]2(C)CC[C@]3(C)C4=CC=C5C(=CC(=O)C(O)=C5C)[C@]4(C)CC[C@@]3(C)[C@@H]2C1 | – | 4.9 | 3.55 | – | 6.88 | 3.07 | – | – | – | – | – | –
8 | CC1=C(O)C(=O)C=C2C1=CC=C1[C@@]2(C)CC[C@@]2(C)[C@@H]3C[C@](C)(C(=O)N4CCOCC4)CC[C@]3(C)CC[C@]12C | 8.01 | 8.74 | 30.7 | 3.8 | 10.7 | 22.7 | – | – | – | – | – | –
9 | CC1=C(O)C(=O)C=C2C1=CC=C1[C@@]2(C)CC[C@@]2(C)[C@@H]3C[C@](C)(C(=O)N4CCN(CCN5CCOCC5)CC4)CC[C@]3(C)CC[C@]12C | 15.2 | 8.1 | 13.4 | 3.5 | 12.3 | 16.4 | – | – | – | – | – | –
10 | CC1=C(O)C(=O)C=C2C1=CC=C1[C@@]2(C)CC[C@@]2(C)[C@@H]3C[C@](C)(C(=O)N4CCN(CCO)CC4)CC[C@]3(C)CC[C@]12C | 2.01 | 3.81 | 10.3 | 3.44 | 1.84 | 8.7 | – | – | – | – | – | –
11 | CC1=C(O)C(=O)C=C2C1=CC=C1[C@@]2(C)CC[C@@]2(C)[C@@H]3C[C@](C)(C(=O)N4CCN(CCN(C)C)CC4)CC[C@]3(C)CC[C@]12C | 1.41 | 1.33 | 1 | 3.95 | 2.58 | 5.21 | – | – | – | – | – | –
12 | CC1=C(O)C(=O)C=C2C1=CC=C1[C@@]2(C)CC[C@@]2(C)[C@@H]3C[C@](C)(C(=O)O)CC[C@]3(C)CC[C@]12C [CELASTROL] | 0.78 | 0.15 | 1.55 | 4.38 | 0.58 | 4.01 | – | – | – | – | – | –
13 | COc1cccc2c1C(=O)c1c(O)c3c(c(O)c1C2=O)C[C@@](O)(C(=O)CO)C[C@@H]3O[C@H]1C[C@H](N)[C@H](O)[C@H](C)O1 [DOXORUBICIN] | – | 1.45 | 1.19 | – | 1.22 | 0.87 | – | – | – | – | – | –
14 | O=c1[nH]cc(F)c(=O)[nH]1 [FLUOROURACIL] | – | 6.12 | 3.58 | – | 4.87 | 5.86 | – | – | – | – | – | –
